High-throughput results as filed in PubChem.
Pf gametocyte: late stage P. falciparum gametocyte viability inhibitors, primary screen, ATP luminescence, HTS; P. falciparum stage V gametocytes, 24 h; inhibition, % at 10.9 µM; 150,000 compounds, 0.065% hits; AID 743093, 2013;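 active means inhibition above the mean plus 3 SD of compounds within the control limits, set per campaign, cut at about 38% in these data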;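 further: 0% = DMSO wells and 100% = medium only without gametocytes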
bCat nuc transl: modulators of beta-catenin nuclear translocation, primary screen, imaging, HeLa cells, immunofluorescence, high-content; nuclear translocation activity, % at 5 µM; 190,000 compounds, 0.3% hits;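 active means nuclear translocation activity above 50% at 5 µM, with a well cell count of 50 or more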;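 further: per-cell ratio of nuclear to cytoplasmic median beta-catenin stain intensity; plate controls were DMSO negative control for no effect and GSK-3 inhibitor IX positive control for full effect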
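System: HeLa cells, endogenous beta-catenin; compound dosing: 5 µM primary single dose, 0.1% DMSO, 0.02–20 µM confirmation series; incubation: 24 h compound exposure at 37°C, 5% CO2; signal: beta-catenin immunofluorescence imaging with DAPI; evaluation: % activation, nuclear-to-cytoplasmic median beta-catenin signal ratio per cell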
MT stabilizer: microtubule stabilizers in HeLa cells, primary screen, imaging, high-content imaging; HeLa tubulin immunostaining HCS, 24 h; share of cells brighter than vehicle mean+2SD; % tubulin-high responders, % at 10 µM; 200,000 compounds, 0.83% hits; AID 2205, 2009;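 active means plate Z-score above 3 for both tubulin-high and condensed-nucleus cell shares, with cell loss under 80%, at 10 µM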;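 further: anti alpha tubulin signal scored within the nucleus-defined area of each cell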
Cl transport mod: KCC2 cotransporter modulators, thallium flux, primary screen, cell-based, HEK293 KCC2, FluoZin-2 fluorescence, MLSMR; B-score of Tl+ flux slope (higher = more flux/activation; lower = inhibition) at 10 µM; KCC2 cells, thallium flux FluoZin-2 fluorescence; Solute carrier family 12 member 5 (Homo sapiens), Q9H2X9; AID 1456, 2008; 190,000 compounds, 2.2% hits;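 active means thallium flux slope and its plate-corrected score both differing from the plate sample mean at a set confidence after two filtering rounds, in either direction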;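 further: slope of fluorescence scaled to starting intensity during 10 to 20 s after thallium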
Target sequence (Q9H2X9 whole entry, looked up): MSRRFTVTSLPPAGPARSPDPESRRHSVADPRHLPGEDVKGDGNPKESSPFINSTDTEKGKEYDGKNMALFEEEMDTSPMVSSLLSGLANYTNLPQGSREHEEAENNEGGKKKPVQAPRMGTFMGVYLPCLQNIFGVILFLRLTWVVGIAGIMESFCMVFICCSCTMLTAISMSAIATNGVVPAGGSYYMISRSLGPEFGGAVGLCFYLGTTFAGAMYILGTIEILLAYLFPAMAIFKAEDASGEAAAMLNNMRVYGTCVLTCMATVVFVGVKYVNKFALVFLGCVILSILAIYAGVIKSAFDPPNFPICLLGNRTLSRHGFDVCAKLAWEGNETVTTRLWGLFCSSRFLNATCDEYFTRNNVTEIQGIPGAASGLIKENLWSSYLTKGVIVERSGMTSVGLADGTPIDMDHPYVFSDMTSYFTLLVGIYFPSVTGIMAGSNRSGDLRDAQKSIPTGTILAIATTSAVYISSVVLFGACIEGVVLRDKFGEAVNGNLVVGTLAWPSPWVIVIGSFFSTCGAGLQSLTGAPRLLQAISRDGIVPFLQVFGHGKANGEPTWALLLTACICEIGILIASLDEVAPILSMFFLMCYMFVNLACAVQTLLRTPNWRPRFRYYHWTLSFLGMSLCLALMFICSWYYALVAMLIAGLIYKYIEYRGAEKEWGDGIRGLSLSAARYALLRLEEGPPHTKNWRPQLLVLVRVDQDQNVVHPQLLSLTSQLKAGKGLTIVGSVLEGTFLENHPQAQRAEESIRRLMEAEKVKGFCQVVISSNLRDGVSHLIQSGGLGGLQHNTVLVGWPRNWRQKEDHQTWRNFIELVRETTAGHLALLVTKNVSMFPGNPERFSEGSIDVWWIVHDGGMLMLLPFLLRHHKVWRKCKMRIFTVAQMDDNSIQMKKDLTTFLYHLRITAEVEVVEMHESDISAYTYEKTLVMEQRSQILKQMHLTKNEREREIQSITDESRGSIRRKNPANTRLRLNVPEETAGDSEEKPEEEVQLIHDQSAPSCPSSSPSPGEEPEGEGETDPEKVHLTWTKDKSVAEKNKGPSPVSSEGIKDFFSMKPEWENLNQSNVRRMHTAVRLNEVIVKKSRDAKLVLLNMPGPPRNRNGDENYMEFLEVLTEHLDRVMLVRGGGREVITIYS
WT yeast gro inh: growth inhibition of WT strain, primary screen, mitochondrial fusion inhibitor project, WT and mutant strains, chemical genetic; mitochondrial fusion phenotypic screen; inhibition, % at 10 µM; 190,000 compounds, 2.1% hits; in the data active means inhibition above about 58%; tested in S. cerevisiae
Starred values were filed as active, the others as inactive. Only some compounds are listed: those with a hit (about 4% of all), similar ones and a draw of the others.

CC(Oc1ccc(C#N)cc1)C(=O)c1ccc(F)c(F)c1 (stereo unspecified) was read as bCat nuc transl -1.6, MT stabilizer 2.7, Cl transport mod -0.82 and WT yeast gro inh -2.5.
Screening COC(=O)c1sc(NC(=O)c2ccco2)nc1C returned bCat nuc transl -1.5, MT stabilizer 1.9, Cl transport mod 0.588 and WT yeast gro inh 3.6.
`O=C(Cc1ccc(Cl)cc1)Nc1ccc(-c2cc3ccccc3oc2=O)c(Cl)c1` gave bCat nuc transl 102.1*, MT stabilizer 7.6, Cl transport mod -0.0105 and WT yeast gro inh 28.1.
For O=C(COc1ccc(Cl)cc1Cl)N1CCCN(C(=O)COc2ccc(Cl)cc2Cl)CC1 the results were Pf gametocyte -20.1, MT stabilizer 0.9, Cl transport mod 0.00236 and WT yeast gro inh 75.9*.
Screening COc1cc(/C=N/n2cnc3scc(-c4cccs4)c3c2=O)cc(OC)c1OC returned bCat nuc transl 1.6, MT stabilizer 30.0*, Cl transport mod -0.304 and WT yeast gro inh 13.3.
O=C(NCc1cccs1)C1CC(c2ccc(Cl)c(Cl)c2)=NO1 (stereo unspecified) was read as Pf gametocyte 5.3, bCat nuc transl 62.5*, MT stabilizer 3.1, Cl transport mod -0.244 and WT yeast gro inh -2.0.
COc1ccc(OCc2n[nH]c(=S)o2)cc1 was read as Pf gametocyte -3.1, bCat nuc transl 1.4, MT stabilizer 0.8, Cl transport mod -3.06 and WT yeast gro inh -0.6.
COc1ccc(/C=C/C(=O)c2cc(Br)ccc2OC(=O)c2ccco2)cc1OC was read as Pf gametocyte -14.3, bCat nuc transl 29.4, MT stabilizer 4.4, Cl transport mod -0.16 and WT yeast gro inh 65.0*.
`CCN(CC)c1ncnc2c1ncn2Cc1c(Cl)cccc1Cl` gave Pf gametocyte -2.4, bCat nuc transl -1.8, MT stabilizer 3.0, Cl transport mod -0.767 and WT yeast gro inh -11.1.
Screening Cc1ccc(NC(=O)c2cc(N3C(=O)CCC3=O)ccc2N2CCOCC2)cc1 returned Pf gametocyte -7.1, bCat nuc transl 0.9, MT stabilizer 4.2, Cl transport mod -0.896 and WT yeast gro inh -0.4.
`COc1ccc(NS(=O)(=O)c2cc(NC(=O)c3ccco3)ccc2N2CCCC2)cc1` gave bCat nuc transl 2.0, MT stabilizer 15.4*, Cl transport mod -0.175 and WT yeast gro inh 22.5.
Screening CC(=O)c1ccc(NC(=S)NC(C)c2ccc(Cl)cc2Cl)cc1 (stereo unspecified) returned Pf gametocyte -4.9, bCat nuc transl -0.5, MT stabilizer 2.2, Cl transport mod 0.599 and WT yeast gro inh 83.9*.
Screening O=C(Nc1nc(-c2cc(Cl)sc2Cl)cs1)c1cccs1 returned bCat nuc transl -0.1, MT stabilizer 6.3, Cl transport mod 2.1 and WT yeast gro inh 73.9*.
For CC(CCc1ccccc1)NC(=O)Cc1ccccc1 (stereo unspecified) the results were bCat nuc transl 1.5, MT stabilizer 2.0, Cl transport mod -0.344 and WT yeast gro inh 7.6.
CN(C)c1ccc(/C=C2\CCC/C(=C\c3ccccc3)C2=O)cc1 was read as Pf gametocyte -13.7, bCat nuc transl 4.3, MT stabilizer 9.3*, Cl transport mod -0.438 and WT yeast gro inh -0.5.
`CCCCCOc1ccc(CSC(=N)N)cc1[N+](=O)[O-]` gave Pf gametocyte -4.3, bCat nuc transl 0.7, MT stabilizer 2.3, Cl transport mod 0.0347 and WT yeast gro inh 77.0*.
For COc1ccc(CCn2nnnc2C(CC(C)C)N2CCC(C(N)=O)CC2)cc1OC (stereo unspecified) the results were Pf gametocyte 9.0, MT stabilizer 1.4, Cl transport mod -0.0323 and WT yeast gro inh -6.2.
Screening Clc1ccc(CSc2nnc(-c3ccccn3)n2Cc2ccco2)c(Cl)c1 returned Pf gametocyte -21.7, bCat nuc transl -1.3, MT stabilizer 3.6 and WT yeast gro inh 59.5*.
`O=C(NCc1ccc(N2CCCC2=O)cc1)c1ccc(F)cc1` gave Pf gametocyte -11.5, bCat nuc transl -2.5, MT stabilizer 9.4*, Cl transport mod -0.308 and WT yeast gro inh 0.8.
COc1ccc(OCc2cccc(C(=O)NN)c2)cc1 was read as Pf gametocyte 10.0, bCat nuc transl 0.8, MT stabilizer 4.0, Cl transport mod -0.496 and WT yeast gro inh -9.3.
For COc1cc2c(cc1OC)CN(C(=O)c1ccc3nc[nH]c3c1)CC2 the results were Pf gametocyte -2.1, bCat nuc transl 82.3*, MT stabilizer 17.9*, Cl transport mod -1.11 and WT yeast gro inh 6.5.
`C=CCc1ccc(OCCOc2cccc3ccc(C)nc23)c(OC)c1` gave Pf gametocyte -4.4, bCat nuc transl 0.9, MT stabilizer 1.8, Cl transport mod 1.1 and WT yeast gro inh 23.9.
Screening Oc1nc(Nc2ccc(Cl)cc2Cl)sc1/C=C1\C=Nc2ccccc21 returned Pf gametocyte 0.6, bCat nuc transl -0.6, MT stabilizer 2.3, Cl transport mod -0.534 and WT yeast gro inh 83.0*.
For CN(C)c1ccc(C(=O)c2ccccc2)cc1 the results were Pf gametocyte 24.2, bCat nuc transl -11.5, MT stabilizer 3.2, Cl transport mod -0.108 and WT yeast gro inh 10.2.
O=C(NCC1CCCO1)c1sc2cc(Cl)ccc2c1Cl (stereo unspecified) was read as bCat nuc transl -3.5, MT stabilizer 3.6, Cl transport mod 0.0684 and WT yeast gro inh -6.0.
Screening COc1cccc(NC(=O)C2COc3ccccc3O2)c1 (stereo unspecified) returned Pf gametocyte -4.4.
For O=C(CC(=O)c1cccc([N+](=O)[O-])c1)Nc1ccccc1Cl the results were bCat nuc transl -2.7, MT stabilizer 2.4, Cl transport mod 0.397 and WT yeast gro inh -3.8.
`CC(C)CC(=O)N1CCN(C(=O)c2ccc(F)cc2)CC1` gave Pf gametocyte 0.0.
Screening CCCCCNCC(=O)Nc1cccc(C(=O)Nc2cccc(C(F)(F)F)c2)c1 returned bCat nuc transl -0.3, MT stabilizer 3.3, Cl transport mod 0.835 and WT yeast gro inh 78.4*.
`Cc1cc(C(=O)NNC(=O)c2ccc(C(F)(F)F)cc2)no1` gave Pf gametocyte 10.9, bCat nuc transl -0.3 and Cl transport mod 4.86.
CC1(C)Cc2nc3oc4c(=O)n(CC(=O)Nc5ccccc5)cnc4c3cc2CO1 was read as Pf gametocyte -6.5, bCat nuc transl -1.9, MT stabilizer 3.1, Cl transport mod 0.664 and WT yeast gro inh 9.8.
`CC(/C=C1\SC(=S)N(NC(=O)c2ccc(O)cc2)C1=O)=C\c1ccccc1` gave Pf gametocyte -0.3, bCat nuc transl 8.3, MT stabilizer 2.5, Cl transport mod -1.5 and WT yeast gro inh 89.9*.
Screening COc1ccc(C(=O)NC(=S)NC(C)(C)C)cc1Br returned bCat nuc transl 0.3, MT stabilizer 0.8, Cl transport mod 4.05* and WT yeast gro inh 31.6.
